Assays:
[1] = target: Cathepsin S (Homo sapiens) (UniProt P25774); test: Irreversible inhibition of human cathepsin S using Z-Phe-Arg-AMC as substrate assessed as ratio of Kinac/Ki after 10 to 80 mins by fluorimetric analysis
[2] = target: T1, Cathepsin K (Homo sapiens) (UniProt P43235); test: Irreversible inhibition of human cathepsin K using Z-Leu-Arg-AMC as substrate assessed as ratio of Kinac/Ki after 10 to 80 mins by fluorimetric analysis
T1 sequence (whole entry): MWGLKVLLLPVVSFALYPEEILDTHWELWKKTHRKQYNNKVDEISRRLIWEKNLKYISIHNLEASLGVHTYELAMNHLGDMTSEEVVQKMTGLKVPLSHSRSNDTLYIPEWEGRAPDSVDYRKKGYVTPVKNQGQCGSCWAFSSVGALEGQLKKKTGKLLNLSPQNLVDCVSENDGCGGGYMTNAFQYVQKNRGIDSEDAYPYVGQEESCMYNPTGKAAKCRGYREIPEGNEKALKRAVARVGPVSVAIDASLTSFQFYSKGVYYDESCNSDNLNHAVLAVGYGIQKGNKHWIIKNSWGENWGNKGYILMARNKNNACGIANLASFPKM

[3] = target: Cathepsin B (Homo sapiens) (UniProt P07858); test: Irreversible inhibition of human cathepsin B using Z-Arg-Arg-pNA as substrate assessed as ratio of Kinac/Ki after 10 to 80 mins by photometric analysis
[4] = target: Procathepsin L (Homo sapiens) (UniProt P07711); test: Irreversible inhibition of human cathepsin L using Z-Phe-Arg-pNA as substrate assessed as ratio of Kinac/Ki after 10 to 80 mins by photometric analysis
[5] = target: Cathepsin S (Homo sapiens) (UniProt P25774); test: Irreversible inhibition of human cathepsin S using Z-Phe-Arg-AMC as substrate by fluorimetric analysis; conditions: TDE = time-dependent effect
How it was run: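 Human cathepsin S monitored fluorimetrically (ex 360, em 440 nm) at 25 °C, pH 6.0. […] Progress curves were fitted non-linearly for kobs, and kinac/Ki was calculated including the [S]/Km competition term.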

[6] = target: T1, Cathepsin K (Homo sapiens); test: Irreversible inhibition of human cathepsin K using Z-Leu-Arg-AMC as substrate by fluorimetric analysis; conditions: TDE = time-dependent effect
[7] = target: Cathepsin B (Homo sapiens) (UniProt P07858); test: Irreversible inhibition of human cathepsin B using Z-Arg-Arg-pNA as substrate by photometric analysis; conditions: TDE = time-dependent effect
How it was run: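 Human cathepsin B assayed photometrically at 405 nm, 37 °C, pH 6.0. […] Progress curves were fitted by non-linear regression to get kobs, and kinac/Ki was derived with correction for substrate competition ([S]/Km).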

[8] = target: Procathepsin L (Homo sapiens) (UniProt P07711); test: Irreversible inhibition of human cathepsin L using Z-Phe-Arg-pNA as substrate by photometric analysis; conditions: TDE = time-dependent effect

Chain of Procathepsin L (Homo sapiens) (P07711 114-333 limits assumed): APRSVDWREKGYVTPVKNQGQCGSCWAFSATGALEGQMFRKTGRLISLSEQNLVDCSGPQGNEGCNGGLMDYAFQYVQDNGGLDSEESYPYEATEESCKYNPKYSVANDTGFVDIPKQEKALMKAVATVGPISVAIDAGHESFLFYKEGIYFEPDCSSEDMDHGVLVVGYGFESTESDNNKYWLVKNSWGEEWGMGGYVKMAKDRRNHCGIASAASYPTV
Chain of Cathepsin S (Homo sapiens) (P25774 115-331 limits assumed): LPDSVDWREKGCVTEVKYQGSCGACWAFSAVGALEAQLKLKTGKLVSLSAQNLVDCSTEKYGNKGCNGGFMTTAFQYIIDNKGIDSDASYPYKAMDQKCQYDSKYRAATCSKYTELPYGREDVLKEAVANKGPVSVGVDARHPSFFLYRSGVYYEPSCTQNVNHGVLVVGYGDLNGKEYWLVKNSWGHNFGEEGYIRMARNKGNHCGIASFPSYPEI

| Compound | Ratio [1] [M⁻¹ s⁻¹] | Ratio [2] [M⁻¹ s⁻¹] | Ratio [3] [M⁻¹ s⁻¹] | Ratio [4] [M⁻¹ s⁻¹] | inhibition [5] | inhibition [6] | inhibition [7] | inhibition [8] |
| --- | --- | --- | --- | --- | --- | --- | --- | --- |
| CCOC(=O)/C=C/CNC(=O)[C@H](CC(C)C)NC(=O)OC(C)(C)C | 6600 | 11600 | 3090 | 1280 | Tde | Tde | Tde | Tde |
| CCOC(=O)/C=C/CNC(=O)[C@H](Cc1ccccc1)NC(=O)CCNC(=O)OC(C)(C)C | 879 | 759 | 2660 | 3540 | Tde | Tde | Tde | Tde |
| CC(C)(C)OC(=O)N[C@@H](Cc1ccccc1)C(=O)NC/C=C/S(=O)(=O)c1ccccc1 | 7960 | 1320 | 378 | 5880 | Tde | Tde | Tde | Tde |
| CC(C)(C)OC(=O)NCCC(=O)N[C@@H](Cc1ccccc1)C(=O)NC/C=C/S(=O)(=O)c1ccccc1 | 13100 | 2230 | 214 | 12800 | Tde | Tde | Tde | Tde |
| CCOC(=O)/C=C/CNC(=O)[C@H](Cc1ccccc1)NC(=O)COCCOCCNC(=O)OC(C)(C)C | 557 | 297 | 348 | 652 | Tde | Tde | Tde | Tde |
| CCOC(=O)/C=C/CNC(=O)[C@H](CC(C)C)NC(=O)CCNC(=O)OC(C)(C)C | 2590 | 2890 | 248 | 554 | Tde | Tde | Tde | Tde |
| CC(C)C[C@H](NC(=O)OC(C)(C)C)C(=O)NC/C=C/S(=O)(=O)c1ccccc1 | 28400 | 18300 | 85.1 | 879 | Tde | Tde | Tde | Tde |
| CC(C)C[C@H](NC(=O)CCNC(=O)OC(C)(C)C)C(=O)NC/C=C/S(=O)(=O)c1ccccc1 | 30600 | 12500 | 58.3 | 671 | Tde | Tde | Tde | Tde |
| CCOC(=O)/C=C/CNC(=O)[C@H](Cc1ccccc1)NC(=O)OC(C)(C)C | 525 | 752 | 3660 | 1120 | Tde | Tde | Tde | Tde |
| CC(C)C[C@H](NC(=O)COCCOCCNC(=O)OC(C)(C)C)C(=O)NC/C=C/S(=O)(=O)c1ccccc1 | 11900 | 25.5 | 150 | 3310 | Tde | Tde | Tde | Tde |

From ChEMBL document CHEMBL4118165, “Synthesis and kinetic evaluation of ethyl acrylate and vinyl sulfone derived inhibitors for human cysteine cathepsins” (Bioorg Med Chem Lett, 2018)
